Source: ChEMBL document CHEMBL1150667, “New cytotoxic constituents from the Formosan soft corals Clavularia viridis and Clavularia violacea” (2002)
≈ marks a conversion by molar mass, not a printed value.

Legend:
Assay type in all cases: functional
A549 = assay: Cytotoxicity against human A549 cells; details: for EC50: Homo sapiens, A549, read-out: ED50 (the source's name)
Procedure, shortened: (§1)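 Human lung adenocarcinoma (A549) and colon adenocarcinoma (HT-29) lines obtained from ATCC. Cytotoxicity assayed in cell culture following a previously published standard procedure.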

HT-29 = assay: Cytotoxicity against human HT-29 cells; details: read-out: ED50 (the source's name); procedure, shortened: as §1
P388 = assay: Cytotoxicity against mouse P388 cells; details: for EC50: Mus musculus, P388, read-out: ED50 (the source's name)
Procedure, shortened: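 Mouse lymphocytic leukemia P-388 cells obtained from an academic laboratory (University of Illinois at Chicago). Cytotoxicity assayed in cell culture following a previously published standard procedure.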

SMILES	ED50 (A549)	EC50 (HT-29)	ED50 (P388)	EC50 (A549)	EC50 (P388)
CC(C)[C@@H](C)CC[C@@H](C)[C@H]1CC[C@H]2[C@@H]3C[C@@H](O)C4=CC=CC(=O)[C@]4(C)[C@H]3[C@H](O)C[C@]12C [STOLONIFERONE E]	3.2 ×10⁻⁴ ug/ml	0.0091 µg/mL (≈ 0.0212 µM)	1.2 ×10⁻⁴ ug/ml	–	–
C=C1C(=O)O[C@H]2/C=C(\C)C[C@H](OC(C)=O)/C=C(\C)C[C@H](OC(C)=O)/C=C(\C)CC[C@H]12 [CLAVIOLIDE]	–	0.84 µg/mL (≈ 2.02 µM)	–	4.91 µg/mL (≈ 11.8 µM)	0.38 µg/mL (≈ 0.912 µM)
CCCCC/C=C\C[C@]1(OC(C)=O)C=CC(=O)/C1=C/C=C/CCCC(=O)OC [CLAVIRIDENONE E]	–	1.02 µg/mL (≈ 2.63 µM)	–	0.41 µg/mL (≈ 1.06 µM)	0.11 µg/mL (≈ 0.283 µM)
CC(C)[C@@H](C)CC[C@@H](C)[C@H]1CC[C@H]2[C@@H]3C[C@@H](O)[C@@]4(O)C=C[C@@H](O)C(=O)[C@]4(C)[C@H]3[C@H](O)C[C@]12C [STOLONIFERONE F]	–	6.46 µg/mL (≈ 14 µM)	–	3.69 µg/mL (≈ 7.98 µM)	2.36 µg/mL (≈ 5.1 µM)
C=C(CC[C@@H](C)[C@H]1CC[C@H]2[C@@H]3C[C@@H](O)[C@@]4(O)C=C[C@@H](O)C(=O)[C@]4(C)[C@H]3[C@H](O)C[C@]12C)C(C)C [STOLONIFERONE G]	–	5.86 µg/mL (≈ 12.7 µM)	–	3.58 µg/mL (≈ 7.77 µM)	2.12 µg/mL (≈ 4.6 µM)
